From ChEMBL document CHEMBL4229392, “An Efficient Buchwald-Hartwig/Reductive Cyclization for the Scaffold Diversification of Halogenated Phenazines: Potent Antibacterial Targeting, Biofilm Eradication, and Prodrug Exploration” (J Med Chem, 2018)
Values after ≈ are worked out from the molar mass of the structure shown.

What was measured:
[1] = test system: Staphylococcus aureus; experiment: Bactericidal activity against methicillin-resistant Staphylococcus aureus BAA-1707 planktonic cells after 24 hrs by calgary biofilm device method; format: organism-based
Summary of the method: (§1)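 Biofilms grown 24 h at 37 °C on Calgary device pegs from mid-log culture diluted 1,000-fold in TSB + 0.5% glucose; washed pegs challenged 24 h at 37 °C with 2-fold serial dilutions. Challenge medium subcultured into fresh TSBG overnight; MBC = concentration without visible turbidity; at least three independent experiments.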

[2] = test system: Staphylococcus epidermidis; experiment: Induction of biofilm eradication of methicillin-resistant Staphylococcus epidermidis ATCC 35984 after 24 hrs by calgary biofilm device method; format: functional
Summary of the method: (§2)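 Calgary device: biofilms established 24 h at 37 °C from mid-log culture diluted 1,000-fold in TSBG (0.5% glucose), washed, exposed 24 h to 2-fold serial dilutions, then peg lid moved to fresh TSBG for 24 h recovery. MBEC = lowest concentration giving no turbidity; at least three independent experiments.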

[3] = Half life in human serum by LC-MS analysis; format: ADME, cell-free
Summary of the method: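 Human serum pre-warmed to 37 °C, spiked with prodrug from 10 mM DMSO stock plus internal standard, vortexed, then held 1 to 60 min. At each time point, acetonitrile with 0.5% formic acid was added to precipitate proteins. Released active HP was quantified as its ratio to internal standard against standard curves.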

[4] = Hemolytic activity in human RBC at 200 uM after 1 hr relative to control; format: ADME, cell-based, Erythrocyte; conditions: red blood cells (erythrocytes), read-out: Activity
Summary of the method: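 Human RBCs drawn fresh into EDTA were washed three times in Tris-buffered saline (0.01 M Tris, 0.155 M NaCl, pH 7.2). 2% hRBC suspension was added to compound from DMSO stock, final 200 µM, for 1 h at 37 °C, then centrifuged and supernatant OD405 read. Scaled between DMSO (0%) and Triton X (100%). Three independent experiments.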

[5] = test system: Enterococcus faecium; experiment: Antibacterial activity against vancomycin-resistant Enterococcus faecium ATCC 700221 after 16 to 18 hrs by broth microdilution method; format: functional
Summary of the method: (§3)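 CLSI broth microdilution in Lysogeny Broth, eleven two-fold dilutions spanning 0.10–100 µM; ~10^5 cells per well from log-phase culture; DMSO vehicle (top 1% v/v). MIC = lowest concentration preventing growth after 16–18 h at 37 °C, supported by OD600; three independent experiments.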

[6] = test system: Staphylococcus epidermidis; experiment: Bactericidal activity against methicillin-resistant Staphylococcus epidermidis ATCC 35984 planktonic cells after 24 hrs by calgary biofilm device method; format: organism-based; summary of the method: as §1
[7] = test system: HeLa; experiment: Cytotoxicity against human HeLa cells after 24 hrs by LDH release assy; format: cell-based
Summary of the method: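 HeLa cells in DMEM with 10% FBS at 37 °C, 5% CO2, dosed at 70-80% confluence with compound diluted in medium at 25, 50 and 100 µM for 24 h. Supernatant mixed with LDH reaction mixture, 30 min at room temperature, stopped, A490 read. Triton X-100 (2% v/v) as maximal-release control, medium only as no-death control, DMSO as vehicle. Three independent experiments.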

[8] = test system: Staphylococcus epidermidis; experiment: Antibacterial activity against methicillin-resistant Staphylococcus epidermidis ATCC 35984 after 16 to 18 hrs by broth microdilution method; format: functional
[9] = test system: Staphylococcus aureus; experiment: Antibacterial activity against methicillin-resistant Staphylococcus aureus 2 after 16 to 18 hrs by broth microdilution method; format: functional; summary of the method: as §3
[10] = test system: Staphylococcus aureus; experiment: Antibacterial activity against methicillin-resistant Staphylococcus aureus BAA-1707 after 16 to 18 hrs by broth microdilution method; format: functional; summary of the method: as §3
[11] = test system: Staphylococcus aureus; experiment: Induction of biofilm eradication of methicillin-resistant Staphylococcus aureus BAA-1707 after 24 hrs by calgary biofilm device method; format: functional; summary of the method: as §2
[12] = test system: Staphylococcus aureus; experiment: Induction of biofilm eradication of methicillin-resistant Staphylococcus aureus 2 after 24 hrs by calgary biofilm device method; format: functional; summary of the method: as §2
[13] = test system: Staphylococcus aureus; experiment: Bactericidal activity against methicillin-resistant Staphylococcus aureus 2 planktonic cells after 24 hrs by calgary biofilm device method; format: organism-based; summary of the method: as §1
[14] = test system: Enterococcus faecium; experiment: Bactericidal activity against vancomycin-resistant Enterococcus faecium ATCC 700221 planktonic cells after 24 hrs by calgary biofilm device method; format: organism-based; summary of the method: as §1
[15] = test system: Enterococcus faecium; experiment: Induction of biofilm eradication of vancomycin-resistant Enterococcus faecium ATCC 700221 after 24 hrs by calgary biofilm device method; format: functional; summary of the method: as §2
[16] = test system: Mycobacterium tuberculosis; experiment: Antibacterial activity against Mycobacterium tuberculosis H37Ra ATCC 25177 after 7 days; format: functional; conditions: H37Ra ATCC 25177, 168 h
Summary of the method: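 M. tuberculosis H37Ra grown two weeks in Middlebrook 7H9, diluted to OD600 0.01; two-fold serial dilutions 0.024–50 µM (streptomycin positive control, 0.16–340 µM); final DMSO 0.5%. Incubated 7 days at 37 °C; MIC = lowest concentration with no growth, OD600 recorded; three independent experiments.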

SMILES	MBC [1] [µM]	MBEC [2] [µM]	half-life [3] [min]	hemolysis at 1 h, 200 µM [4] [%]	MIC [5] [µM]	MBC [6] [µM]	IC50 [7] [µM]	MIC [8] [µM]	MIC [9] [µM]	MIC [10] [µM]	MBEC [11] [µM]	MBEC [12] [µM]	MBC [13] [µM]	MBC [14] [µM]	MBEC [15] [µM]	MIC [16] [µM]
COCCOCCOCCOCCOC(=O)Oc1c(Br)cc(Br)c2nc3cc(Cl)ccc3nc12	6.25 (≈ 3.89 µg/mL)	18.8	< 1	1.1	0.1 (≈ 0.0623 µg/mL)	9.38 (≈ 5.84 µg/mL)	> 100	0.038 (≈ 0.0237 µg/mL)	–	–	–	–	–	–	–	–
CC(=O)NC[C@H]1CN(c2ccc(N3CCOCC3)c(F)c2)C(=O)O1 [LINEZOLID]	31.3 (≈ 10.6 µg/mL)	–	–	≤ 1	–	–	–	–	3.13 (≈ 1.06 µg/mL)	12.5 (≈ 4.22 µg/mL)	>2000	>2000	–	–	–	–
O=C(OCCOCCOCCOCCO)OCOc1c(Br)cc(Br)c2nc3ccccc3nc12	–	–	7.3	2.7	> 100	–	> 100	> 100	–	> 100	–	–	–	–	–	–
N#CC(C#N)=NNc1cccc(Cl)c1 [CARBONYL CYANIDE M-CHLOROPHENYLHYDRAZONE]	–	93.8	–	–	–	31.3 (≈ 6.4 µg/mL)	–	–	–	–	–	1000	31.3 (≈ 6.4 µg/mL)	–	–	–
CCOC(=O)c1ccc2nc3c(O)c(Br)cc(Br)c3nc2c1	–	–	–	–	2.35 (≈ 1 µg/mL)	–	–	–	–	–	–	–	–	–	–	–
CCCc1cn(Cc2ccc3nc4c(OC(C)=O)c(Br)cc(Br)c4nc3c2)nn1	–	–	–	–	> 100	–	–	–	–	100 (≈ 51.9 µg/mL)	–	–	–	–	–	–
CS(=O)(=O)N1CCN(C(=O)Oc2c(Br)cc(Br)c3nc4ccccc4nc23)C1=O	37.5 (≈ 20.4 µg/mL)	37.5	< 1	≤ 1	3.13 (≈ 1.7 µg/mL)	18.8 (≈ 10.2 µg/mL)	> 100	1.56 (≈ 0.849 µg/mL)	–	–	75	–	–	9.38 (≈ 5.1 µg/mL)	9.38	–
CCN(CC)c1ccc2nc3c(O)c(Br)cc(Br)c3nc2c1Br	9.38 (≈ 4.73 µg/mL)	6.25	–	≤ 1	0.3 (≈ 0.151 µg/mL)	9.38 (≈ 4.73 µg/mL)	> 100	0.1 (≈ 0.0504 µg/mL)	0.3 (≈ 0.151 µg/mL)	0.15 (≈ 0.0756 µg/mL)	4.69	–	–	–	–	–
O=C(OCCSSCCOC(=O)c1ccccc1)OCOc1c(Br)cc(Br)c2nc3ccccc3nc12	–	–	–	1.3	> 100	–	> 100	> 100	–	> 100	–	–	–	–	–	–
O=C(O)CN(CCN(CC(=O)O)CC(=O)O)CC(=O)O [EDETIC ACID]	> 2000	>2000	–	–	–	1000 (≈ 292 µg/mL)	–	–	–	25 (≈ 7.31 µg/mL)	>2000	>2000	2000 (≈ 584 µg/mL)	–	–	–
COCCOCCOCCOCCOC(=O)Oc1c(Br)cc(Br)c2nc3cc(Oc4ccccc4)ccc3nc12	18.8 (≈ 12.8 µg/mL)	–	< 1	≤ 1	0.3 (≈ 0.204 µg/mL)	9.38 (≈ 6.38 µg/mL)	–	0.075 (≈ 0.051 µg/mL)	–	0.1 (≈ 0.068 µg/mL)	4.69	–	–	–	1.17	–
CCCCCCCCCC(=O)N[C@@H](Cc1c[nH]c2ccccc12)C(=O)N[C@@H](CC(N)=O)C(=O)N[C@@H](CC(=O)O)C(=O)N[C@@H]1C(=O)NCC(=O)N[C@@H](CCCN)C(=O)N[C@@H](CC(=O)O)C(=O)N[C@H](C)C(=O)N[C@@H](CC(=O)O)C(=O)NCC(=O)N[C@H](CO)C(=O)N[C@@H]([C@H](C)CC(=O)O)C(=O)N[C@@H](CC(=O)c2ccccc2N)C(=O)O[C@@H]1C [DAPTOMYCIN]	–	–	–	–	–	–	–	–	–	3.13 (≈ 5.07 µg/mL)	>2000	>2000	–	–	–	–
Cc1cc(C)c2nc3c(Br)ccc(O)c3nc2c1	–	–	–	–	9.38 (≈ 2.84 µg/mL)	–	> 100	–	–	4.69 (≈ 1.42 µg/mL)	–	–	–	–	–	50 (≈ 15.2 µg/mL)
Cc1ccc2nc3c(O)c(Br)cc(Br)c3nc2c1	–	–	–	≤ 1	2.35 (≈ 0.865 µg/mL)	–	> 100	0.3 (≈ 0.11 µg/mL)	–	–	–	–	–	12.5 (≈ 4.6 µg/mL)	3.13	6.25 (≈ 2.3 µg/mL)
